Reference: ChEMBL document CHEMBL3085773, “A general method for making peptide therapeutics resistant to serine protease degradation: application to dipeptidyl peptidase IV substrates” (J Med Chem, 2013)
Values belong to the molecule of their own block, whether it stands above or below them. Calls of active or inactive are those of the source. No cut-off for these calls is given here. Square brackets hold non-standard residues; d marks the D form. Peptide text beside a SMILES is read from it. ξ: configuration not given here. ξAsp(3,3-Me2) = CC(C)(C(=O)O)C(N)C(=O)O; ξTle = CC(C)(C)C(N)C(=O)O

Assays:
Alpha-lytic protease = Alpha-lytic protease (Lysobacter enzymogenes, UniProt P00778); test: Stability of the compound assessed as Lysobacter enzymogenes alpha-LP-mediated compound degradation at 0.1 mM after 5 hrs by reverse-phase HPLC/MS analysis; assay type: ADME; details: 100 µM
Sequence of Alpha-lytic protease (P00778 whole entry): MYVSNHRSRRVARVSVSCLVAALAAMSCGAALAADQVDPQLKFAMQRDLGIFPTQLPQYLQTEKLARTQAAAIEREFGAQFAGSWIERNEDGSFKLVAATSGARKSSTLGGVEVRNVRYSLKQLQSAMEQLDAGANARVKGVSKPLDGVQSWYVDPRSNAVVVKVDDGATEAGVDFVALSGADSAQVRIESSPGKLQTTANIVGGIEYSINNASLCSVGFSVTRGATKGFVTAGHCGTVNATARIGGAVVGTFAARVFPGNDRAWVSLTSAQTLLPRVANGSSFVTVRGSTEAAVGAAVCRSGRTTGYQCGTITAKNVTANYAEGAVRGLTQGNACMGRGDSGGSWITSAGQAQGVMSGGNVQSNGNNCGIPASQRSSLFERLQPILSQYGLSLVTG

Mus musculus [1] = test: Toxicity in C57BL/6 mouse assessed as effect on food consumption at 1 mg/kg, ip qd administered for 7 days measured every day during compound administration; assay type: organism-based; parameters: dose 1 mg/kg, route intraperitoneal; details: in vivo, 168 h
Method in brief: (§1)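 C57BL/6 mice given 1 mg/kg ip once daily for seven days, or vehicle; body weight and per-cage food intake recorded daily; water consumption measured on days 3 and 7.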

Mus musculus [2] = test: Toxicity in C57BL/6 mouse assessed as effect on body weight at 1 mg/kg, ip qd administered for 7 days measured every day during compound administration; assay type: organism-based; parameters: dose 1 mg/kg, route intraperitoneal; details: in vivo, 168 h; method in brief: as §1
Mus musculus [3] = test: Antidiabetic activity in db/db mouse assessed as reduction of blood glucose AUC (0 to 480 mins) at 0.2 mg/kg, ip; assay type: functional, organism-based; parameters: dose 0.2 mg/kg
Mus musculus [4] = test: Antidiabetic activity in db/db mouse assessed as reduction of blood glucose level at 0.2 mg/kg, ip measured at 240 mins relative to vehicle-treated control; assay type: functional, organism-based; parameters: dose 0.2 mg/kg
Method in brief: (§2)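 db/db mice given 8 µg/mouse peptide or PBS vehicle ip; fasting blood glucose measured before and at set times after dosing; expressed as percent change from basal FBG; 10 animals per group.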

Mus musculus [5] = test: Antidiabetic activity in db/db mouse assessed as reduction of blood glucose level at 0.2 mg/kg, ip after 60 mins relative to vehicle-treated control; assay type: functional; parameters: scale not given: the % may be the effect or the level left; details: route intraperitoneal; method in brief: as §2
Mus musculus [6] = test: Antidiabetic activity in db/db mouse assessed as reduction of blood glucose level at 0.2 mg/kg, ip after 90 mins relative to vehicle-treated control; assay type: functional; parameters: scale not given: the % may be the effect or the level left; details: route intraperitoneal; method in brief: as §2
Dipeptidyl peptidase 4 = Dipeptidyl peptidase 4 (Homo sapiens, UniProt P27487); test: Stability of the compound assessed as recombinant human DPP4-mediated compound degradation at 0.1 mM measured after 24 hrs by reverse-phase HPLC/MS analysis; assay type: ADME; details: 100 µM
Sequence of Dipeptidyl peptidase 4 (P27487 whole entry): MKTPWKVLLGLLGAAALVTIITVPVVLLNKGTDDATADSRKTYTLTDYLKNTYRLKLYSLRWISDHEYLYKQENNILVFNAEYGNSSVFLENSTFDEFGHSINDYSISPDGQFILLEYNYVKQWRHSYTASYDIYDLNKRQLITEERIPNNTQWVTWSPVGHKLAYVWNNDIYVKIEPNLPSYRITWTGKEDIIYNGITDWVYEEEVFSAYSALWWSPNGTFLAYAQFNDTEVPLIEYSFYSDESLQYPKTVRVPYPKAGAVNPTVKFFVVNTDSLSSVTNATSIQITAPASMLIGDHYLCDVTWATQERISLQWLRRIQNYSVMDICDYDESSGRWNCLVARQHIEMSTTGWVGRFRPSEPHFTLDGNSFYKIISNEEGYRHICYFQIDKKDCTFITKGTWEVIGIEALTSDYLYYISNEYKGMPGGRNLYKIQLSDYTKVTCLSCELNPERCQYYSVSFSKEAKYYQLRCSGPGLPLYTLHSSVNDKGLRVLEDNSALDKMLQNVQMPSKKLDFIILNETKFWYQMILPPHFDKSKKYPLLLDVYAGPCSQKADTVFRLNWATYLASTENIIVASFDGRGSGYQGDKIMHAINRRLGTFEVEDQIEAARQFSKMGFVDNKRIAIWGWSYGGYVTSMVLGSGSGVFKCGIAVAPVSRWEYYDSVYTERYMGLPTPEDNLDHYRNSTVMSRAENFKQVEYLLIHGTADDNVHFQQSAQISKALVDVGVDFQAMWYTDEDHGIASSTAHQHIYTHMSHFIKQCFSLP
Method in brief: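 GLP-1 peptides (0.1 mM) incubated at 37 °C with recombinant human DPP IV in 50 mM HEPES, 0.14 M NaCl, pH 8.0, up to 24 h; acid-quenched samples analysed by RP-HPLC-MS for intact peptide.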

Mus musculus [7] = test: Toxicity in C57BL/6 mouse assessed as abnormalities in brain at 1 mg/kg, ip qd measured on day 7 by necropsy analysis; assay type: organism-based; parameters: dose 1 mg/kg, route intraperitoneal; details: in vivo
Method in brief: (§3)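 C57BL/6 mice dosed ip once daily for seven days at 1 mg/kg or vehicle; necropsy on day 7 after final dose; liver, kidneys, pancreas, heart and brain collected, inspected for gross abnormalities and weighed; twelve animals in study.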

Mus musculus [8] = test: Toxicity in C57BL/6 mouse assessed as abnormalities in heart at 1 mg/kg, ip qd measured on day 7 by necropsy analysis; assay type: organism-based; parameters: dose 1 mg/kg, route intraperitoneal; details: in vivo; method in brief: as §3
Mus musculus [9] = test: Toxicity in C57BL/6 mouse assessed as abnormalities in pancreas at 1 mg/kg, ip qd measured on day 7 by necropsy analysis; assay type: organism-based; parameters: dose 1 mg/kg, route intraperitoneal; details: in vivo; method in brief: as §3
Mus musculus [10] = test: Toxicity in C57BL/6 mouse assessed as abnormalities in kidney at 1 mg/kg, ip qd measured on day 7 by necropsy analysis; assay type: organism-based; parameters: dose 1 mg/kg, route intraperitoneal; details: in vivo; method in brief: as §3
Mus musculus [11] = test: Toxicity in C57BL/6 mouse assessed as abnormalities in liver at 1 mg/kg, ip qd measured on day 7 by necropsy analysis; assay type: organism-based; parameters: dose 1 mg/kg, route intraperitoneal; details: in vivo; method in brief: as §3
Mus musculus [12] = test: Toxicity in C57BL/6 mouse assessed as change in brain weight at 1 mg/kg, ip qd measured on day 7 by necropsy analysis; assay type: organism-based; parameters: dose 1 mg/kg, route intraperitoneal; details: in vivo; method in brief: as §3
Mus musculus [13] = test: Toxicity in C57BL/6 mouse assessed as change in heart weight at 1 mg/kg, ip qd measured on day 7 by necropsy analysis; assay type: organism-based; parameters: dose 1 mg/kg, route intraperitoneal; details: in vivo; method in brief: as §3
Mus musculus [14] = test: Toxicity in C57BL/6 mouse assessed as change in pancreas weight at 1 mg/kg, ip qd measured on day 7 by necropsy analysis; assay type: organism-based; parameters: dose 1 mg/kg, route intraperitoneal; details: in vivo; method in brief: as §3
Mus musculus [15] = test: Toxicity in C57BL/6 mouse assessed as change in liver weight at 1 mg/kg, ip qd measured on day 7 by necropsy analysis; assay type: organism-based; parameters: dose 1 mg/kg, route intraperitoneal; details: in vivo; method in brief: as §3
Mus musculus [16] = test: Toxicity in C57BL/6 mouse assessed as change in kidney weight at 1 mg/kg, ip qd measured on day 7 by necropsy analysis; assay type: organism-based; parameters: dose 1 mg/kg, route intraperitoneal; details: in vivo; method in brief: as §3
Mus musculus [17] = test: Toxicity in C57BL/6 mouse assessed as effect on water consumption at 1 mg/kg, ip qd administered for 7 days measured on day 3 and day 7; details: in vivo, 168 h
[18] = target: DPP4 (dipeptidyl peptidase 4) (Sus scrofa, UniProt P22411); test: Stability of the compound assessed as porcine DPP4-mediated compound degradation measured intact level at 0.1 mM measured at 30 mins by reverse-phase HPLC/MS analysis; assay type: ADME; details: pig, read-out: Stability
Sequence of DPP4 (dipeptidyl peptidase 4) (P22411 whole entry): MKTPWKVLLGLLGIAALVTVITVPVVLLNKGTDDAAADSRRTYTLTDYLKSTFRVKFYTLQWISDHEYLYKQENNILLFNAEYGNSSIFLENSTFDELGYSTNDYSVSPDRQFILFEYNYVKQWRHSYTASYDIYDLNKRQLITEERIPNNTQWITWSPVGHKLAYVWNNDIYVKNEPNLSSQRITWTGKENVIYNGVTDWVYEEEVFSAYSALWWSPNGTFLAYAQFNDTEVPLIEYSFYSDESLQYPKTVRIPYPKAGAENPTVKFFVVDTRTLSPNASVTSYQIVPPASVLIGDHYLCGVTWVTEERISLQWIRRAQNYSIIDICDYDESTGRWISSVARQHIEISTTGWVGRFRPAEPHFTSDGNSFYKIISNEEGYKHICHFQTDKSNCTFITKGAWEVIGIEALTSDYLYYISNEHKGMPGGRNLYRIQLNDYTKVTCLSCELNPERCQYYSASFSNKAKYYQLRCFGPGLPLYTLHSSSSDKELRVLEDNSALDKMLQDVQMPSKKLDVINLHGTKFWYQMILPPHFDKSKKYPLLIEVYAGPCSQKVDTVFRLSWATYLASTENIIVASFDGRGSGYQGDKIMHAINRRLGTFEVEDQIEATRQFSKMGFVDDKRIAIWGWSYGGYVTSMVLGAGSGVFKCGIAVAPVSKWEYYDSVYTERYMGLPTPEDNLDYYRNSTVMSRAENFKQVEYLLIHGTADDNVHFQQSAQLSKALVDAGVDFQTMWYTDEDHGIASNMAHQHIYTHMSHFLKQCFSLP
Method in brief: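 Synthetic hexapeptides (0.1 mM) incubated at 37 °C with 10 mU/mL DPP IV purified from porcine kidney in 50 mM HEPES, 0.14 M NaCl, pH 8.0; intact peptide by HPLC-MS, expressed as percent of time-zero value.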

Trypsin = Trypsin (Sus scrofa, UniProt P00761); test: Stability of the compound assessed as porcine pancreatic trypsin-mediated compound degradation at 0.1 mM after 5 hrs by reverse-phase HPLC/MS analysis; assay type: ADME; details: pig, isolated protein, 100 µM
Sequence of Trypsin (P00761 whole entry): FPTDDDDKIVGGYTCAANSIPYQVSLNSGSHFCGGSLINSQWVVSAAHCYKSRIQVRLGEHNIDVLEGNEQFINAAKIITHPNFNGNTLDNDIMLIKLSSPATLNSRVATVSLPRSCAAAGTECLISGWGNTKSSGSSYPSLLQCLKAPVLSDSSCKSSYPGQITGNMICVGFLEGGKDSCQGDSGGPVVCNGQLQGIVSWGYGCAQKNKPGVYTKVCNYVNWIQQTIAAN

[19] = target: Chymotrypsinogen A (Bos taurus) (UniProt P00766); test: Stability of the compound assessed as bovine pancreatic chymotrypsin-mediated compound degradation measured intact level at 0.1 mM after 0.6 hrs by reverse-phase HPLC/MS analysis; details: cow

SMILES: CC(C)C[C@H](NC(=O)[C@@H](N)CC(C)C)C(=O)N1CCC[C@H]1C(=O)N[C@@H](CCCNC(=N)N)C(=O)N[C@H](C(=O)N[C@@H](C)C(=O)NC(C(=O)NCC(=O)N[C@@H](CO)C(=O)N[C@@H](CO)C(=O)N[C@@H](Cc1ccccc1)C(=O)N[C@H](C(=O)N[C@H](C(=O)N[C@H](C(=O)O)C(C)C)[C@@H](C)O)C(C)C)C(C)(C)C)C(C)C (stereo partly drawn) (H-LLPRVA[ξTle]GSSFVTV-OH)
Stability (Alpha-lytic protease): Stable

SMILES: CC[C@H](C)[C@H](NC(=O)[C@H](Cc1ccccc1)NC(=O)[C@H](CCC(=O)O)NC(=O)[C@H](CCCCN)NC(=O)[C@H](C)NC(=O)[C@H](C)NC(=O)[C@H](CCC(N)=O)NC(=O)CNC(=O)[C@H](CCC(=O)O)NC(=O)[C@H](CC(C)C)NC(=O)[C@H](Cc1ccc(O)cc1)NC(=O)[C@H](CO)NC(=O)[C@H](CO)NC(=O)[C@@H](NC(=O)[C@H](CC(=O)O)NC(=O)[C@H](CO)NC(=O)[C@@H](NC(=O)[C@H](Cc1ccccc1)NC(=O)[C@@H](NC(=O)CNC(=O)C(NC(=O)[C@H](C)NC(=O)[C@@H](N)Cc1c[nH]cn1)C(C)(C)C(=O)O)[C@@H](C)O)[C@@H](C)O)C(C)C)C(=O)N[C@@H](C)C(=O)N[C@@H](Cc1c[nH]c2ccccc12)C(=O)N[C@@H](CC(C)C)C(=O)N[C@H](C(=O)N[C@@H](CCCCN)C(=O)NCC(=O)N[C@@H](CCCNC(=N)N)C(N)=O)C(C)C (stereo partly drawn)
Activity (Mus musculus [1]): Non-toxic | Activity (Mus musculus [2]): Non-toxic | Activity (Mus musculus [3]): Active | Activity (Mus musculus [4]): inactive | Activity (Mus musculus [5]): 50% | Activity (Mus musculus [6]): 45% | Stability (Dipeptidyl peptidase 4): Stable | Activity (Mus musculus [7]): Non-toxic | Activity (Mus musculus [8]): Non-toxic | Activity (Mus musculus [9]): Non-toxic | Activity (Mus musculus [10]): Non-toxic | Activity (Mus musculus [11]): Non-toxic | Activity (Mus musculus [12]): Non-toxic | Activity (Mus musculus [13]): Non-toxic | Activity (Mus musculus [14]): Non-toxic | Activity (Mus musculus [15]): Non-toxic | Activity (Mus musculus [16]): Non-toxic | Activity (Mus musculus [17]): Non-toxic

Other lines, results leading:

remaining at 0.5 h, 100 µM [18]: < 70%
SMILES: CC[C@H](C)[C@H](NC(=O)[C@@H]1CCCN1C(=O)[C@H](C)N)C(=O)N[C@@H](CO)C(=O)N[C@@H](Cc1c[nH]c2ccccc12)C(=O)N[C@@H](CO)C(=O)O (H-APISWS-OH)

Stability (Dipeptidyl peptidase 4): Stable
SMILES: CC[C@H](C)[C@H](NC(=O)[C@H](Cc1ccccc1)NC(=O)[C@H](CCC(=O)O)NC(=O)[C@H](CCCCN)NC(=O)[C@H](C)NC(=O)[C@H](C)NC(=O)[C@H](CCC(N)=O)NC(=O)CNC(=O)[C@H](CCC(=O)O)NC(=O)[C@H](CC(C)C)NC(=O)[C@H](Cc1ccc(O)cc1)NC(=O)[C@H](CO)NC(=O)[C@H](CO)NC(=O)[C@@H](NC(=O)[C@H](CC(=O)O)NC(=O)[C@H](CO)NC(=O)[C@@H](NC(=O)[C@H](Cc1ccccc1)NC(=O)[C@@H](NC(=O)CNC(=O)C(NC(=O)[C@H](C)NC(=O)[C@@H](N)Cc1cnc[nH]1)C(C)(C)C)[C@@H](C)O)[C@@H](C)O)C(C)C)C(=O)N[C@@H](C)C(=O)N[C@@H](Cc1c[nH]c2ccccc12)C(=O)N[C@@H](CC(C)C)C(=O)N[C@H](C(=O)N[C@@H](CCCCN)C(=O)NCC(=O)N[C@@H](CCCN=C(N)N)C(N)=O)C(C)C (stereo partly drawn)

Stability (Trypsin): Stable | remaining at 0.6 h, 100 µM [19]: 50%
SMILES: CC(C)[C@H](NC(=O)C(NC(=O)[C@H](Cc1c[nH]c2ccccc12)NC(=O)[C@H](C)NC(=O)C(NC(=O)[C@H](Cc1ccccc1)NC(=O)C(NC(=O)[C@H](CCCCN)NC(=O)[C@H](C)NC(=O)[C@H](C)NC(=O)[C@H](CCC(N)=O)NC(=O)CNC(=O)[C@H](CCC(=O)O)NC(=O)C(NC(=O)[C@H](Cc1ccc(O)cc1)NC(=O)[C@H](CO)NC(=O)[C@H](CO)NC(=O)[C@@H](NC(=O)[C@H](CC(=O)O)NC(=O)[C@H](CO)NC(=O)C(NC(=O)[C@H](Cc1ccccc1)NC(=O)[C@@H](NC(=O)CNC(=O)C(NC(=O)[C@H](C)NC(=O)[C@@H](N)Cc1c[nH]cn1)C(C)(C)C(=O)O)[C@@H](C)O)C(C)(C)C)C(C)C)C(C)(C)C)C(C)(C)C(=O)O)C(C)(C)C)C(C)(C)C)C(=O)N[C@@H](CCCCN)C(=O)NC(C(=O)N[C@@H](CCCNC(=N)N)C(N)=O)C(C)(C)C(=O)O (stereo partly drawn) (H-HA[ξAsp(3,3-Me2)]GTF[ξTle]SDVSSY[ξTle]EGQAAK[ξAsp(3,3-Me2)]F[ξTle]AW[ξTle]VK[ξAsp(3,3-Me2)]R-NH2)
